Laboratory results published in ChEMBL document CHEMBL3997773, “Synthesis of C-4-Substituted Steviol Derivatives and Their Inhibitory Effects against Hepatitis B Virus” (J Nat Prod, 2016).
The source made the active and inactive calls. The rule behind the calls is not given here.

Tests used:
[1] = test system: Hepatitis B virus subtype adw2; experiment: Antiviral activity against Hepatitis B virus subtype adw2 infected in human HuH7 cells assessed as inhibition of HBeAg secretion after 3 days by EIA; format: functional, cell-based
Procedure, shortened: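 HBV-expressing Huh7 cells were given 2.5, 5 or 10 μg/mL for 3 days. HBsAg and HBeAg in the conditioned medium were measured by enzyme immunoassay. Mean ± SD, n = 3, compared with untreated cells.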

[2] = test system: Hepatitis B virus subtype adw2; experiment: Antiviral activity against Hepatitis B virus subtype adw2 infected in human HuH7 cells assessed as inhibition of viral DNA replication after 3 days by RT-PCR method; format: functional, cell-based
Procedure, shortened: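 HBV-expressing Huh7 cells were dosed at 2.5, 5 or 10 μg/mL for 3 days. Viral DNA was isolated from virion particles in the conditioned medium and quantified by real-time PCR. Mean ± SD, n = 3, compared with untreated cells.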

[3] = test system: Hepatitis B virus subtype adw2; experiment: Antiviral activity against Hepatitis B virus subtype adw2 infected in human HuH7 cells assessed as reduction in major S/preS RNA level at 2.5 to 10 ug/ml after 2 days by northern blot method; format: functional, cell-based
Procedure, shortened: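 After pHBV1.2 transfection of Huh7 cells for 2 days, cells were treated at 2.5, 5 or 10 μg/mL for 2 more days. Total RNA was Northern-blotted with an HBV whole-genome DNA probe. GAPDH served as loading control and β-gal marked transfection efficiency. Bands from three experiments were quantified by densitometry and normalized to GAPDH.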

[4] = Antiviral activity against Hepatitis B virus subtype adw2 infected in human HuH7 cells assessed as reduction in HBcAg level at 2.5 ug/ml after 2 days by immunoblot method relative to control; format: functional
Procedure, shortened: (§1)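 Huh7 cells were transfected with pHBV1.2 (1.2-fold HBV adw2 genome) for 2 days, then exposed to 2.5, 5 or 10 μg/mL for another 2 days. Whole-cell protein was extracted with protease inhibitors. SHBs, HBcAg and HBx were detected by immunoblot, with α-tubulin for comparison.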

[5] = Antiviral activity against Hepatitis B virus subtype adw2 infected in human HuH7 cells assessed as reduction in HBcAg level at 10 ug/ml after 2 days by immunoblot method relative to control; format: functional; procedure, shortened: as §1
[6] = Antiviral activity against Hepatitis B virus subtype adw2 infected in human HuH7 cells assessed as effect on HBx level at 2.5 ug/ml after 2 days by immunoblot method relative to control; format: functional; procedure, shortened: as §1
Hepatitis B virus = experiment: Decrease in HBV S promoter activity infected in human HuH7 cells cotransfected with pHBV1.2 at 10 ug/ml after 24 hrs by luciferase reporter gene assay; format: cell-based
Procedure, shortened: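 Huh7 cells were seeded for 24 h, then cotransfected with pHBV1.2, pRLSV40 and a pGL4.17-based Core (nt 1636-1851), S (nt 3114-220), PreS (nt 2438-2855) or X (nt 1071-1357) promoter-luciferase construct for 24 h. Cells were then treated at 10 μg/mL for 24 h and lysates were assayed for luciferase. Mean ± SD, n = 3.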

[7] = Decrease in NF-kB (unknown origin) promoter activity expressed in human HuH7 cells cotransfected with pHBV1.2 at 10 ug/ml after 24 hrs by luciferase reporter gene assay; format: cell-based
Procedure, shortened: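 Huh7 cells were seeded for 24 h, then cotransfected with pHBV1.2, pRLSV40 and pAP1-Luc or pNF-κB-Luc responsive-element reporter for 24 h. Cells were treated at 10 μg/mL for 24 h and lysates were assayed for luciferase. Mean ± SD, n = 3, compared with untreated cells.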

[8] = Effect on ISRE (unknown origin) promoter activity expressed in human HuH7 cells cotransfected with pHBV1.2 at 10 ug/ml after 24 hrs by luciferase reporter gene assay; format: cell-based
Procedure, shortened: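 Huh7 seeded in 24-well plates for 24 h. They were cotransfected with pHBV1.2 plus a luciferase reporter carrying the AP-2 (pAP2-Luc) or ISRE (pISRE-Luc) element, at 1 μg/well, and pRLSV40, in serum-free DMEM for 24 h. After a PBS wash, cells were placed in DMEM with 2% FBS and treated with 10 μg/mL. Luciferase was read from lysates; mean ± SD, n = 3.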

Huh-7 [9] = experiment: Decrease in NF-kB p50 protein expression in human HuH7 cells transfected with pHBV1.2 at 10 ug/ml after 2 days by immunoblot method relative to control; format: functional
Procedure, shortened: (§2)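 Huh7 cells were transfected with pHBV1.2 for 2 days, then treated at 2.5, 5 or 10 μg/mL for another 2 days. Whole-cell protein was extracted with protease inhibitors. NF-κB p65/p50, phospho-p65, IKKα/β and IκBα/phospho-IκBα were detected by immunoblot. Blots are representative of three experiments.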

Huh-7 [10] = experiment: Decrease in IKKbeta protein expression in human HuH7 cells transfected with pHBV1.2 at 5 ug/ml after 2 days by immunoblot method relative to control; format: functional; procedure, shortened: as §2
[11] = target: Transcription factor p65 (Homo sapiens) (UniProt Q04206); experiment: Decrease in NF-kB p65 phosphorylation in human HuH7 cells transfected with pHBV1.2 at 2.5 ug/ml after 2 days by immunoblot method relative to control; format: cell-based; procedure, shortened: as §2
Transcription factor p65 (Homo sapiens), sequence (Q04206 whole entry): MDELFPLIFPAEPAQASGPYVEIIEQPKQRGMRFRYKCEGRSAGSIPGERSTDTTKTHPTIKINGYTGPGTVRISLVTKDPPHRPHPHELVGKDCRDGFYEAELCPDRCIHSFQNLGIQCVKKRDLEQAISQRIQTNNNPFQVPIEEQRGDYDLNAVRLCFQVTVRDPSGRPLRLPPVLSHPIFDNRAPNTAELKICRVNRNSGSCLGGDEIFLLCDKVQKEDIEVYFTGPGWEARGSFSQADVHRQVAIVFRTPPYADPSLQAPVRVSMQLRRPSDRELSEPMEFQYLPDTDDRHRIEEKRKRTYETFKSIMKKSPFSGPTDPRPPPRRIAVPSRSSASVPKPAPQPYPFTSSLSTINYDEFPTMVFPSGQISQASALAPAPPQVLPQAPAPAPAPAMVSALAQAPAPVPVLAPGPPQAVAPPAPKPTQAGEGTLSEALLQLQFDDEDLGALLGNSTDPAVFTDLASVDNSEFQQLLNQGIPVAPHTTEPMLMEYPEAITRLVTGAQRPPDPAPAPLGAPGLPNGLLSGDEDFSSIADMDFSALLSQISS

[12] = target: Transcription factor p65 (Homo sapiens) (UniProt Q04206); experiment: Decrease in NF-kB p65 phosphorylation in human HuH7 cells transfected with pHBV1.2 at 5 ug/ml after 2 days by immunoblot method relative to control; format: cell-based; procedure, shortened: as §2
[13] = target: T1, NF-kappa-B inhibitor alpha (Homo sapiens) (UniProt P25963); experiment: Decrease in IKBalpha phosphorylation in human HuH7 cells transfected with pHBV1.2 at 5 ug/ml after 2 days by immunoblot method relative to control; format: cell-based; procedure, shortened: as §2
T1 sequence (whole entry): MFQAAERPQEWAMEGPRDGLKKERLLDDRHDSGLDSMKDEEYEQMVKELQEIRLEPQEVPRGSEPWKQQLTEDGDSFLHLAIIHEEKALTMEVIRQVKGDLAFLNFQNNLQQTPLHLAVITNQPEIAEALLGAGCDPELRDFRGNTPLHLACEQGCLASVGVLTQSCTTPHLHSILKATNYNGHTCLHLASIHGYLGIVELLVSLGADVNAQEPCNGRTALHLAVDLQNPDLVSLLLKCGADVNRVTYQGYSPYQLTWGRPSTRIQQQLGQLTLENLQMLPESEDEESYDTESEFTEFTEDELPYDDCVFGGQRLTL

Huh-7 [14] = experiment: Decrease in IKBalpha protein expression in human HuH7 cells transfected with pHBV1.2 at 5 ug/ml after 2 days by immunoblot method relative to control; format: functional; procedure, shortened: as §2
Huh-7 [15] = experiment: Decrease in IKBalpha protein expression in human HuH7 cells transfected with pHBV1.2 at 10 ug/ml after 2 days by immunoblot method relative to control; format: functional; procedure, shortened: as §2
Huh-7 [16] = experiment: Decrease in IKBalpha protein expression in human HuH7 cells transfected with pHBV1.2 after 2 days by immunoblot method; format: functional, cell-based; procedure, shortened: as §2
[17] = target: Mitogen-activated protein kinase; ERK1/ERK2 (Homo sapiens) (UniProt P27361+P28482); experiment: Decrease in ERK1/2 phosphorylation in human HuH7 cells transfected with pHBV1.2 at 2.5 to 10 ug/ml after 2 days by immunoblot method
Mitogen-activated protein kinase; ERK1/ERK2 (Homo sapiens), sequence (P27361 whole entry, looked up): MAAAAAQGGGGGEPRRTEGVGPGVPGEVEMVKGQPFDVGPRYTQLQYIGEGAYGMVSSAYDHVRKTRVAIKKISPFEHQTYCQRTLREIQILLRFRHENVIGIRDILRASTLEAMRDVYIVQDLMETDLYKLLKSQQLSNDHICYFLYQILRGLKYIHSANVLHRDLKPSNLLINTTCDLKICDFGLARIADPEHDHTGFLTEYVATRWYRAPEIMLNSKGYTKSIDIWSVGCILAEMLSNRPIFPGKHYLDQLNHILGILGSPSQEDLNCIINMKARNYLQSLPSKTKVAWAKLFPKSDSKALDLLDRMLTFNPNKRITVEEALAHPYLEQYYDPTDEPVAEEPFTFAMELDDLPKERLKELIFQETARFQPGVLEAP
Mitogen-activated protein kinase; ERK1/ERK2 (Homo sapiens), sequence (P28482 whole entry, looked up): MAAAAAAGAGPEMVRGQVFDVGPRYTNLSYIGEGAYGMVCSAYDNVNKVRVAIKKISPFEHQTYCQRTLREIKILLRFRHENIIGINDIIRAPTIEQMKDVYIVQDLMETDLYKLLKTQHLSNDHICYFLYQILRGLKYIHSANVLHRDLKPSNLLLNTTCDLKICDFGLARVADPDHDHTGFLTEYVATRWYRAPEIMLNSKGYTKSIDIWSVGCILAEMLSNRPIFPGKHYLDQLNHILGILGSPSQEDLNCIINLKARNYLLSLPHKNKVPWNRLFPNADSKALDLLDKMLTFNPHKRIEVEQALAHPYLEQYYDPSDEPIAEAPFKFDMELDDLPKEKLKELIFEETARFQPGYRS

[18] = Selectivity index, ratio of TC50 for human HepG2.2.15 cells to IC50 for Hepatitis B virus subtype adw2 infected in human HuH7 cells assessed as inhibition of HBsAg secretion

## C=C1C[C@@]23CC[C@H]4[C@@](C)(CCC[C@@]4(C)NC(=O)NCCCC)[C@@H]2CC[C@]1(O)C3
[1]
  inhibition: Dose-dependent effect
[2]
  inhibition: Dose-dependent effect
[3]
  Activity: Active
[4]
  fold change (FC): 0.78
[5]
  fold change (FC): 0.11
[6]
  fold change (FC): 1.12
Hepatitis B virus
  Activity: Active
[7]
  Activity: Active
[8]
  Activity: inactive
Huh-7 [9]
  fold change (FC): 0.26
Huh-7 [10]
  fold change (FC): 0.97
[11]
  fold change (FC): 0.95
[12]
  fold change (FC): 0.88
[13]
  fold change (FC): 0.94
Huh-7 [14]
  fold change (FC): 0.94
Huh-7 [15]
  fold change (FC): 0.25
Huh-7 [16]
  Activity: Dose-dependent effect
[17]
  Activity: Active
[18]
  selectivity ratio: 41.4
